Data: ChEMBL document CHEMBL1131075, “New aza-dipeptide analogues as potent and orally absorbed HIV-1 protease inhibitors: candidates for clinical development” (J Med Chem, 1998)

Key:
[1] = system: Human immunodeficiency virus 1; experiment: Antiviral activity against HIV-1 protease inhibitor-resistant strain(saquinavir resistant) of the HI virus.(Mutant: G48V,L90M); format: functional
How it was run: (§1)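 CEM-SS cells were infected with each HIV-1 strain (MOI 0.001-0.005) for 4 h at 37 °C, then washed and plated at 20 000 cells/well with serial 3-fold compound dilutions in triplicate at 37 °C, 5% CO2. Compound was kept at constant final concentration through cell splitting on day 4 and medium replacement on day 7. Supernatant RT activity was assayed on days 4, 7 and 10. Value is the lowest concentration giving total inhibition of replication until day 10, averaged over at least three determinations.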

Mus musculus [2] = experiment: Drug concentration in blood sample was analyzed by reversed phase HPLC 30 min (c30) after oral application of 120 mg/kg in a standardized formulation; format: functional
How it was run: (§2)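 Female Balb/c mice with free access to food and water, dosed by gavage at 120 mg/kg. Compound dissolved in DMSO at 240 mg/mL, then diluted 1:20 with aqueous 20% hydroxypropyl-β-cyclodextrin, giving a suspension. Four mice per time point; heart blood taken at 30 and 90 min. Plasma deproteinated with acetonitrile and quantified by reversed-phase HPLC-UV against a plasma calibration curve.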

Mus musculus [3] = experiment: Drug concentration in blood sample was analyzed by reversed phase HPLC 30 min (c90) after oral application of 120 mg/kg in a standardized formulation; format: functional; conditions: in the assay text read “90 min” for “30 min”; how it was run: as §2
[4] = target: Human immunodeficiency virus type 1 protease (Human immunodeficiency virus 1) (UniProt Q72874); experiment: concentration of compound required to inhibit 90% of RT production in HIV-1/MN-infected MT-2 cells.; format: functional, cell-based; conditions: MT2
How it was run: (§3)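 HIV-1/MN virus stocks taken from culture supernatant of chronically infected H9/HIV-1/MN cells and used to infect MT-2 cells. Antiviral effect read out as percent reduction of reverse transcriptase activity. ED50 and ED90 are the concentrations giving 50% and 90% inhibition of RT production. Values are averages of at least three determinations.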

[5] = system: Human immunodeficiency virus 1; experiment: Antiviral activity against HIV-1 protease inhibitor-resistant strain(Wild type) of the HI virus; format: functional; how it was run: as §1
[6] = system: Human immunodeficiency virus 1; experiment: Antiviral activity against HIV-1 protease inhibitor-resistant strain(indinavir resistant) of the HI virus(L10R,M46I,L63P,V82T,I84V); format: functional; how it was run: as §1
[7] = system: Human immunodeficiency virus 1; experiment: Antiviral activity against HIV-1 protease inhibitor-resistant strain(CGP 61755 resistant) of the HI virusMutant: K45I,A71Tmix,L76F,I84Vmix); format: functional; how it was run: as §1
[8] = target: Human immunodeficiency virus type 1 protease (Human immunodeficiency virus 1) (UniProt Q72874); experiment: Concentration required to inhibit 50% of RT production in HIV-1/MN-infected MT-2 cells.; format: functional, cell-based; conditions: MT2; how it was run: as §3
[9] = system: Human immunodeficiency virus 1; experiment: Antiviral activity against HIV-1 protease inhibitor-resistant strain(indinavir resistant)of the HI virus(L10R,M46I,L63P,V82T,I84V); format: functional; how it was run: as §1
[10] = system: Human immunodeficiency virus 1; experiment: Antiviral activity against HIV-1 protease inhibitor-resistant strain(CGP 61755 resistant)of the HI virus(Mutant: V32I,M46I,L63P,I84A); format: functional; how it was run: as §1
[11] = system: Human immunodeficiency virus 1; experiment: Antiviral activity against HIV-1 protease inhibitor-resistant strain(CGP 61755 resistant)of the HI virusMutant: K45I,A71Tmix,L76F,I84Vmix); format: functional; how it was run: as §1
[12] = system: Human immunodeficiency virus 1; experiment: Antiviral activity against HIV-1 protease inhibitor-resistant strain(CGP 61755 resistant) of the HI virus(Mutant: V32I,M46I,L63P,I84A); format: functional; how it was run: as §1

ED90 [4] [nM] | ED50 [8] [nM] | SMILES | ED [1] [µM] | c30 (Mus musculus [2]) [µM] | c90 (Mus musculus [3]) [µM] | ED [5] [µM] | ED [6] [µM] | ED [7] [µM] | ED [9] [µM] | ED [10] [µM] | ED [11] [µM] | ED [12] [µM]
10 | 2.6 | COC(=O)N[C@H](C(=O)NN(Cc1ccc(-c2ccccn2)cc1)C[C@H](O)[C@H](Cc1ccccc1)NC(=O)[C@@H](NC(=O)OC)C(C)(C)C)C(C)C | – | 15.3 | 13.3 | – | – | – | – | – | – | –
30 | 5.6 | COC(=O)N[C@H](C(=O)N[C@@H](Cc1ccccc1)[C@@H](O)CN(Cc1ccc(-c2cncs2)cc1)NC(=O)[C@@H](NC(=O)OC)C(C)C)C(C)C | – | 1.8 | 0.1 | – | – | – | – | – | – | –
10 | 2.8 | CCC(C)[C@H](NC(=O)OC)C(=O)N[C@@H](Cc1ccccc1)[C@@H](O)CN(Cc1ccc(-c2ccccn2)cc1)NC(=O)[C@@H](NC(=O)OC)C(C)C (stereo partly specified) | – | 0.4 | 0.3 | – | – | – | – | – | – | –
30 | 7.4 | COC(=O)N[C@H](C(=O)N[C@@H](Cc1ccccc1)[C@@H](O)CN(Cc1ccc(-c2ccccn2)cc1)NC(=O)[C@@H](NC(=O)OC)C(C)C)C(C)C | – | 2.7 | 2.2 | – | – | – | – | – | – | –
10 | 1.8 | COC(=O)N[C@H](C(=O)N[C@@H](Cc1ccccc1)[C@@H](O)CN(Cc1ccc(-c2ccccc2)cc1)NC(=O)[C@@H](NC(=O)OC)C(C)C)C(C)C | – | <0.1 | 0.3 | – | – | – | – | – | – | –
30 | 5.4 | CCOC(=O)N[C@H](C(=O)NN(Cc1ccc(-c2ccccn2)cc1)C[C@H](O)[C@H](Cc1ccccc1)NC(=O)[C@@H](NC(=O)OC)C(C)C)C(C)C | – | 0.5 | 0.2 | – | – | – | – | – | – | –
3 | 1.2 | CCOC(=O)N[C@H](C(=O)NN(Cc1ccc(-c2cncs2)cc1)C[C@H](O)[C@H](Cc1ccccc1)NC(=O)[C@@H](NC(=O)OC)C(C)(C)C)C(C)C | – | 1.4 | 1.4 | – | – | – | – | – | – | –
10 | 2 | COC(=O)N[C@H](C(=O)N[C@@H](Cc1ccccc1)[C@@H](O)CN(Cc1ccc(-c2ccccn2)cc1)NC(=O)[C@@H](NC(=O)OC)C(C)(C)C)C(C)C | – | 13.8 | 12.7 | – | – | – | – | – | – | –

Further lines, the compound ahead of its results:

SMILES | ED90 [4] [nM] | ED50 [8] [nM] | ED [1] [µM] | c30 (Mus musculus [2]) [µM] | c90 (Mus musculus [3]) [µM] | ED [5] [µM] | ED [6] [µM] | ED [7] [µM] | ED [9] [µM] | ED [10] [µM] | ED [11] [µM] | ED [12] [µM]
COC(=O)N[C@H](C(=O)N[C@@H](Cc1ccccc1)[C@@H](O)CN(Cc1ccc(-c2nccs2)cc1)NC(=O)[C@@H](NC(=O)OC)C(C)(C)C)C(C)(C)C | 3 | 0.5 | 0.004 | 9.1 | 10.2 | 0.01 | 0.1 | 0.3 | – | – | – | –
CCOC(=O)N[C@H](C(=O)N[C@@H](Cc1ccccc1)[C@@H](O)CN(CC1CCCCC1)NC(=O)[C@@H](NC(=O)OCC)C(C)C)C(C)C | 1000 | 55 | – | 6.7 | 7.8 | – | – | – | – | – | – | –
COC(=O)N[C@H](C(=O)N[C@@H](Cc1ccccc1)[C@@H](O)CN(Cc1ccc(-c2nnn(C(C)(C)C)n2)cc1)NC(=O)[C@@H](NC(=O)OC)C(C)(C)C)C(C)(C)C | 3 | 0.8 | – | 4.2 | 4.6 | – | – | – | – | – | – | –
COC(=O)N[C@H](C(=O)NN(Cc1ccc(-c2ccccc2)cc1)C[C@H](O)[C@H](Cc1ccccc1)NC(=O)[C@@H](NC(=O)OC)C(C)(C)C)C(C)C | 3 | 0.7 | – | 0.6 | 1.1 | – | – | – | – | – | – | –
COC(=O)N[C@H](C(=O)N[C@@H](Cc1ccccc1)[C@@H](O)CN(CCC(C)C)NC(=O)[C@@H](NC(=O)OC)C(C)C)C(C)C | 30 | 2.7 | – | <0.2 | 0.4 | – | – | – | – | – | – | –
COC(=O)N[C@H](C(=O)N[C@@H](Cc1ccccc1)[C@@H](O)CN(Cc1ccc(-c2nnn(C)n2)cc1)NC(=O)[C@@H](NC(=O)OC)C(C)(C)C)C(C)(C)C | 10 | 0.8 | 0.01 | 20.3 | 14.7 | 0.01 | 0.1 | 0.9 | – | – | – | –
COC(=O)N[C@H](C(=O)N[C@@H](Cc1ccccc1)[C@@H](O)CN(Cc1ccc(-c2nccs2)cc1)NC(=O)[C@@H](NC(=O)OC)C(C)(C)C)C(C)C | 10 | 2.1 | – | 17.5 | 14.9 | – | – | – | – | – | – | –
COC(=O)N[C@H](C(=O)N[C@@H](Cc1ccccc1)[C@@H](O)CN(Cc1ccc(-c2ccccc2)cc1)NC(=O)[C@@H](NC(=O)OC)C(C)(C)C)C(C)C | 3 | 1.5 | – | 6.3 | 5.4 | – | – | – | – | – | – | –
CCN(CC)c1ccc(CN(C[C@H](O)[C@H](Cc2ccccc2)NC(=O)[C@@H](NC(=O)OC)C(C)(C)C)NC(=O)[C@@H](NC(=O)OC)C(C)(C)C)cc1 | 10 | 1.6 | – | 11.8 | 7.6 | – | – | – | – | – | – | –
COC(=O)N[C@H](C(=O)NN(Cc1ccc(-c2cncs2)cc1)C[C@H](O)[C@H](Cc1ccccc1)NC(=O)[C@@H](NC(=O)OC)C(C)(C)C)C(C)C | 10 | 1.9 | – | 8.5 | 5.7 | – | – | – | – | – | – | –
COC(=O)N[C@H](C(=O)N[C@@H](Cc1ccccc1)[C@@H](O)CN(Cc1ccc(-c2ccccc2)cc1)NC(=O)[C@@H](NC(=O)OC)C(C)(C)C)C(C)(C)C | 3 | 0.7 | 0.01 | 5.5 | 4.9 | 0.01 | – | – | 0.1 | 0.9 | 0.3 | –
COC(=O)N[C@H](C(=O)N[C@@H](Cc1ccccc1)[C@@H](O)CN(Cc1ccc(-c2cncs2)cc1)NC(=O)[C@@H](NC(=O)OC)C(C)(C)C)C(C)(C)C | 3 | 0.8 | – | 12.6 | 9.9 | – | – | – | – | – | – | –
COC(=O)N[C@H](C(=O)N[C@@H](Cc1ccccc1)[C@@H](O)CN(Cc1ccc(-c2ccccn2)cc1)NC(=O)[C@@H](NC(=O)OC)C(C)(C)C)C(C)(C)C [ATAZANAVIR] | 3 | 1.4 | 0.004 | 21.8 | 31.8 | 0.01 | 0.03 | 0.3 | – | – | – | 0.3
COC(=O)N[C@H](C(=O)N[C@@H](Cc1ccccc1)[C@@H](O)CN(Cc1ccc(-c2cncs2)cc1)NC(=O)[C@@H](NC(=O)OC)C(C)(C)C)C(C)C | 10 | 1.4 | – | 8.5 | 4.4 | – | – | – | – | – | – | –
